Compounds with a hit are over-represented: about 5.8% of the library has one in this group of screens.
T cruzi growth-1: T. cruzi intracellular proliferation inhibitors, primary screen, cell-based, beta-gal Tulahuen parasites, NIH3T3 host, luminescence | T. cruzi beta-gal in NIH3T3, GalScreen luminescence, 90 h | inhibition, % at 8.34 µM | hit rate 5.9% among 77,000;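 active = mean inhibition above about 93%, with at least 55% of replicates each passing it, limit read from the data, passing the limit was not always enough; inconclusive = only one of those two conditions holds; inactive = neither condition holds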
Pf Dd2 inh: P. falciparum Dd2 growth inhibitors, primary screen, SYBR Green fluorescence, single dose replicates | 72 h; stronger effect = lower value | activity change, % at 10 µM | hit rate 2.3% among 94,000; in the data active = activity change below about -80%; inconclusive = no clear call, values can overlap the other calls
GASC1 inh: inhibitors of GASC-1 (KDM4C) histone demethylase, primary screen, biochemical, single concentration HTS. Lysine-specific demethylase 4C (Homo sapiens), Q9H3R0. GST-KDM4C 2-372, H3K9me3 peptide, LANCE TR-FRET. inhibition, % at 12.5 µM. hit rate 0.15% among 96,000;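 active = mean replicate inhibition above about 25%, with at least 55% of replicates also reaching it, limit read from the data, passing the limit was not always enough; inconclusive = only one of those two conditions met; inactive = neither condition met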
Target sequence (Q9H3R0 2-372 limits assumed): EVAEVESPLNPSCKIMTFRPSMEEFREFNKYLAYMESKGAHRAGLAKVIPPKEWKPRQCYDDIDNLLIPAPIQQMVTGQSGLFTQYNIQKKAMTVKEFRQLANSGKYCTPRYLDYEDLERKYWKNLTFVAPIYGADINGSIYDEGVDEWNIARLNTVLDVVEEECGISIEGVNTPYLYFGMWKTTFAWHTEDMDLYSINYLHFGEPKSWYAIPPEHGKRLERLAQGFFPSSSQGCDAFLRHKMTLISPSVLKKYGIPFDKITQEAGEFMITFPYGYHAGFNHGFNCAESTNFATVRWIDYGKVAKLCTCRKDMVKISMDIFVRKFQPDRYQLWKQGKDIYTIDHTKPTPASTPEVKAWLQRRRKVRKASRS
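Material: GST-tagged GASC-1 (JMJD2C) catalytic fragment, aa 2-372 / Quantity: enzyme final amount 10 nM / Medium: HEPES buffer, pH 7.5, plus ascorbate / Doses: one test concentration per compound / Incubation: 30 min reaction, 60 min detection, RT / Measured by: LANCE TR-FRET / Read-out: inhibition from TR-FRET ratio decrease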
IDH1 R132H inh: inhibitors of IDH1 R132H reductase, primary screen, biochemical, plate reader, single point; Isocitrate dehydrogenase [NADP] cytoplasmic (Homo sapiens), O75874; inhibition, % at 10 µM; hit rate 0.18% among 70,000; AID 624101, 2012; diaphorase/resazurin fluorescence, 60 min; in the data active = inhibition above about 34%; inconclusive = no clear call, values can overlap the other calls; inactive = below about 11%;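 note: 0% = DMSO and 100% = no enzyme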
T cruzi growth-2: T. cruzi intracellular proliferation inhibitors, confirmation, cell-based, NIH3T3 host, beta-gal parasite, luminescence, cherry-pick; hit rate 72% among 5,600; inhibition, % at 8.35 µM; AID 651739, 2012; T. cruzi beta-gal in NIH3T3, GalScreen luminescence, 90 h; shares compounds with T cruzi growth-1;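 active = mean replicate inhibition above about 95% and at least 55% of replicates individually reaching it, limit read from the data; inconclusive = only one of the two criteria is met; inactive = neither criterion is met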
T cruzi growth-3: inhibitors of intracellular T. cruzi replication, confirmation, NIH3T3 host cells, beta-gal parasites, cherry-pick, set 2. shares compounds with T cruzi growth-1. T. cruzi beta-gal in NIH3T3, GalScreen luminescence, 90 h. inhibition, % at 2.09 µM. hit rate 21% among 5,600;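 active = mean inhibition above about 95%, with at least 55% of replicates also reaching it, limit read from the data; inconclusive = meets just one of the two conditions; inactive = meets neither condition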;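 note: plate controls were neutral control median for no effect and positive control median for full effect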
NIH3T3 tox: cytotoxicity in mouse NIH/3T3 fibroblasts, confirmation, cytotoxicity control for T. cruzi proliferation inhibitor project, cell-based, cherry-pick, single point; NIH/3T3 viability, CellTiter-Glo ATP luminescence, 90 h; hit rate 14% among 5,600; shares compounds with T cruzi growth-1; cytotoxicity (signal decrease), % at 8.35 µM;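 active = mean signal decrease across replicates above about 35% based on untreated-well scatter, with enough replicates individually passing, limit read from the data; inconclusive = no rule stated though some were filed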;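 note: 0% = median of neutral control wells and 100% = median of positive control wells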
3T3 cytotox 2: NIH/3T3 fibroblast cytotoxicity, confirmation, cytotoxicity control, cell-based, cherry-pick, single point, set 2. inhibition, % at 24.9 µM. hit rate 56% among 5,600. AID 651744, 2012. shares compounds with T cruzi growth-1. NIH/3T3 viability, CellTiter-Glo ATP luminescence, 90 h;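 active = mean loss of cell viability signal at or above a set limit, and enough replicates individually reaching it; inconclusive = meets only the mean limit or only the replicate share; inactive = meets neither condition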;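 note: 0% = median of neutral control wells and 100% = median of positive control wells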
* marks the source's active call; other numbers are inactive results; ? = inconclusive; . = not tested or not shown.

SMILES	T cruzi growth-1	Pf Dd2 inh	GASC1 inh	IDH1 R132H inh	T cruzi growth-2	T cruzi growth-3	NIH3T3 tox	3T3 cytotox 2
C[C@H](CO)N1C[C@H](C)[C@H](CN(C)C(=O)c2ccncc2)Oc2cc(C3=CCCC3)ccc2S1(=O)=O	?	-22	2	10	99*	62	9	21
C[C@H](CO)N1C[C@H](C)[C@H](CN(C)C(=O)C2CCCCC2)OCCCC[C@H](C)Oc2ccc(NS(=O)(=O)c3ccc(Cl)cc3)cc2C1=O	94	4	-1	.	.	.	.	.
CC(=O)Nc1ccc2c(c1)C(=O)N(C)[C@H]1CC[C@@H](CC(=O)Nc3cn(C)nc3C)O[C@@H]1CO2	-8	5	10	.	.	.	.	.
O=C(Nc1ccccc1F)N1CCCCN2[C@H](CO)[C@H](c3ccc(C#Cc4cccnc4)cc3)[C@@H]2C1	107*	?	0	.	110*	78	43*	?
OC[C@H]1[C@H](c2ccc(C#Cc3ccccc3F)cc2)[C@@H]2CN(CC3CCOCC3)CCCCN12	?	-69	0	.	106*	35	41*	106*
C[C@@H]1CN([C@@H](C)CO)S(=O)(=O)c2ccc(C#CCN(C)C)cc2O[C@H]1CN(C)Cc1ccccc1F	116*	-74	0	-4	?	85	51*	105*
N#C[C@@H]1[C@@H](c2ccc(C#Cc3ccc(F)cc3)cc2)[C@H](CO)N1C(=O)C1CCC1	87	-78	-2	.	.	.	.	.
Cc1ccccc1-c1ccc([C@@H]2[C@H]3CN(C(=O)Nc4ccccc4)CCCCN3[C@H]2CO)cc1	104*	-3	-2	.	104*	93	29	105*
COc1cc(NC(=O)CN(C)S(=O)(=O)c2ccc(C)cc2)c(OC)cc1Cl	.	.	.	0	.	.	.	.
CCCNC(=O)N1[C@@H](CO)[C@H](c2ccccc2)[C@@H]1CNC(=O)c1ccccc1	?	-1	-2	.	23	-15	0	-4
CCCC#Cc1ccc2c(c1)O[C@@H](CN(C)S(=O)(=O)c1cccc(F)c1)[C@@H](C)CN([C@@H](C)CO)S2(=O)=O	121*	-55	-2	0	105*	102*	20	84*
COc1ccc(NC(=O)Nc2ccc3c(c2)CC(=O)N([C@@H](C)CO)C[C@@H](C)[C@H](CN(C)S(C)(=O)=O)O3)cc1	.	6	1	.	.	.	.	.
C[C@H]1CCCCO[C@@H](CN(C)Cc2ccc(C(=O)O)cc2)[C@@H](C)CN([C@@H](C)CO)C(=O)c2cc(NC(=O)Nc3cccc4ccccc34)ccc2O1	15	-35	8	-20	.	.	.	.
O=C(c1ccccc1F)N1CC[C@@H]2[C@@H](CO)Nc3ccc(C#Cc4ccccc4)cc3[C@@H]21	?	-35	-5	.	109*	86	9	104*
O=C(C1CCC1)N1CCCCN2[C@@H](CO)[C@@H](c3ccc(C#CC4(O)CCCC4)cc3)[C@@H]2C1	?	35	-1	.	89	54	5	0
COc1cccc(-c2ccc3c(c2)O[C@H](CN(C)Cc2cncnc2)[C@@H](C)CN([C@@H](C)CO)S3(=O)=O)c1	58	-10	-4	0	.	.	.	.
CO[C@H]1CN(C)C(=O)c2cc(NC(=O)c3nc4ccccc4s3)ccc2OC[C@@H](C)N(Cc2ccncc2)C[C@H]1C	94	.	0	10	.	.	.	.
C[C@@H]1CN([C@H](C)CO)C(=O)c2cccc(NC(=O)Nc3ccc(F)cc3)c2O[C@@H]1CN(C)Cc1ccc(-c2ccccc2)cc1	?	-34	-2	.	105*	75	32	71*
C[C@H](C(=O)N(C)C[C@@H]1OCc2ccccc2-c2c(n(C)c3ccccc23)C(=O)N([C@H](C)CO)C[C@H]1C)c1ccccc1	.	-75	-2	.	.	.	.	.
N#C[C@H]1[C@@H](c2ccc(C3=CCCC3)cc2)[C@@H](CO)N1C(=O)NC1CCCCC1	.	-27	0	.	.	.	.	.
COCC(=O)N1CC2(C1)CN(C(=O)c1ccccn1)[C@@H](CO)c1c2c2ccc(OC)cc2n1C	.	29	0	.	.	.	.	.
Cc1noc(C)c1NC(=O)Nc1ccc2c(c1)C(=O)N([C@@H](C)CO)C[C@@H](C)[C@@H](CN(C)C)OCCCC[C@H](C)O2	93	6	1	3	.	.	.	.
C[C@H]1CCCCO[C@H](CN(C)S(=O)(=O)c2cccs2)[C@@H](C)CN([C@@H](C)CO)C(=O)c2cc(NC(=O)Nc3cccc4ccccc34)ccc2O1	31	-60	2	-1	.	.	.	.
C[C@@H]1CN([C@H](C)CO)C(=O)c2cc(NS(=O)(=O)c3ccc(Cl)cc3)ccc2O[C@@H](C)CCCCO[C@@H]1CN(C)C(=O)C1CCCCC1	?	-55	-1	1	100*	76	9	80*
COCC#Cc1ccc2c(c1)O[C@H](CN(C)CC1CCCC1)[C@@H](C)CN([C@H](C)CO)S2(=O)=O	?	-58	-1	0	99*	53	23	50*
SMILES	T cruzi growth-1	Pf Dd2 inh	GASC1 inh	IDH1 R132H inh	T cruzi growth-2	T cruzi growth-3	NIH3T3 tox	3T3 cytotox 2
C[C@H]1CN([C@@H](C)CO)S(=O)(=O)c2ccc(C#CC3CCCC3)cc2O[C@H]1CN(C)CC1CC1	?	-64	0	0	94	78	48*	104*
CO[C@H]1CN(C)C(=O)c2cc(NC(C)=O)ccc2OC[C@H](C)N(C(=O)Cc2cccnc2)C[C@@H]1C	-48	11	0	0	.	.	.	.
CC(C)C#Cc1cnc2c(c1)C(=O)N([C@H](C)CO)C[C@@H](C)[C@H](CN(C)C(=O)c1cccnc1)O2	-28	38	-1	.	.	.	.	.
CO[C@@H]1CN(C)C(=O)c2cc(NS(=O)(=O)c3ccccc3)ccc2OC[C@H](C)N(Cc2nccs2)C[C@@H]1C	111*	-22	-1	0	74	2	18	45*
COc1ccc(NC(=O)Nc2ccc3c(c2)C(=O)N([C@H](C)CO)C[C@H](C)[C@H](CN(C)Cc2ccccc2)OCCCC[C@H](C)O3)cc1	92	19	-1	.	.	.	.	.
CCCC#Cc1ccc2c(c1)O[C@@H](CN(C)C(=O)c1ccccc1F)[C@H](C)CN([C@@H](C)CO)S2(=O)=O	112*	-81*	-2	-5	104*	77	32	85*
COc1ccc(NC(=O)N(C)C[C@H]2Oc3c(NC(=O)C4CCCCC4)cccc3C(=O)N([C@@H](C)CO)C[C@H]2C)cc1	-32	-46	-3	-1	.	.	.	.
C[C@@H]1CCCCO[C@@H](CN(C)CC2CCCCC2)[C@@H](C)CN([C@@H](C)CO)C(=O)c2cc(NC(=O)Nc3ccc(C(F)(F)F)cc3)ccc2O1	99*	-53	.	.	?	112*	122*	103*
Cc1cccc(S(=O)(=O)N(C)C[C@@H]2OCc3ccccc3-c3c(n(C)c4ccccc34)C(=O)N([C@H](C)CO)C[C@@H]2C)c1	?	-86*	-4	.	99*	106*	25	78*

Source: PubChem BioAssay (Broad Institute)
